# Measurements gathered from unrelated publications.
SMILES,tested on,test,system,conditions,measurement,value
CC(=O)O[C@H]1C(=O)[C@@]2(C)[C@H]([C@H](OC(=O)c3ccccc3)[C@]3(O)C[C@H](OC(=O)[C@H](O)[C@@H](NC(=O)c4ccccc4)c4ccccc4)C(C)=C1C3(C)C)[C@]1(OC(C)=O)CO[C@@H]1C[C@@H]2O,L02,"cell growth or viability, CCK-8",,"12.5 µM, 72 h",inhibition,> 90%
CC(=O)OCC(=O)[C@@]12OC3(CCCC3)O[C@@H]1C[C@H]1[C@@H]3CCC4=CC(=O)C=C[C@]4(C)[C@@]3(F)[C@@H](O)C[C@@]12C,Severe acute respiratory syndrome coronavirus 2,"viral replication, inhibitor",Caco-2,replicon,IC50,3.37 µM
COc1ncc(-c2cn([C@@H]3O[C@](F)(CO[P@@](=O)(N[C@@H](C)C(=O)OC(C)C)Oc4ccccc4)[C@@H](O)[C@H]3O)cn2)cn1,Severe acute respiratory syndrome coronavirus 2,"viral replication, inhibitor",A549-ACE2,24 h,IC50,> 100 µM
O=[N+]([O-])NC(=S)NN=Cc1ccc(Br)cc1,Leishmania tropica,"parasite growth, MTT",,"72 h, promastigote",IC50,1240 µM
COc1ncc(-c2cn([C@@H]3O[C@](F)(CO)[C@@H](O)[C@H]3O)cn2)c(N)n1,Severe acute respiratory syndrome coronavirus 2,"viral replication, inhibitor",A549-ACE2,24 h,IC50,> 100 µM
CC1=NN(c2ccc(C)c(C)c2)C(=O)/C1=N\Nc1cccc(-c2cccc(C(=O)O)c2)c1O,Severe acute respiratory syndrome coronavirus 2,"viral replication, inhibitor",Caco-2,replicon,IC50,3.1 µM
Nc1ncc(-c2cn([C@@H]3O[C@](F)(CO)[C@@H](O)[C@H]3O)cn2)cn1,Severe acute respiratory syndrome coronavirus 2,"viral replication, inhibitor",A549-ACE2,24 h,IC50,> 100 µM
CCOc1nc2cccc(C(=O)O)c2n1Cc1ccc(-c2ccccc2-c2nnn[nH]2)cc1,Severe acute respiratory syndrome coronavirus 2,"viral replication, inhibitor",Calu-3,replicon,IC50,1.05 µM
COc1nc(N)ncc1-c1cn([C@@H]2O[C@](F)(CO[P@@](=O)(N[C@@H](C)C(=O)OC(C)C)Oc3ccccc3)[C@@H](OC(=O)C(C)C)[C@H]2OC(=O)C(C)C)cn1,Severe acute respiratory syndrome coronavirus 2,"viral replication, inhibitor",A549-ACE2,24 h,IC50,12.5 µM
COc1ccc(C=NNC(=S)N[N+](=O)[O-])cc1OC,Leishmania tropica,parasite growth,J774.A1,"72 h, intracellular, amastigote",IC50,775 µM
N.N.[Cl][Pt][Cl],NALM-6,"cell growth or viability, ATP luminescence",,"10 µM, 72 h",inhibition,97%
Cc1c(O)cccc1C(=O)N[C@@H](CSc1ccccc1)[C@H](O)CN1C[C@H]2CCCC[C@H]2C[C@H]1C(=O)NC(C)(C)C,Severe acute respiratory syndrome coronavirus 2,"viral replication, inhibitor",Caco-2,replicon,IC50,1.91 µM
O=[N+]([O-])NC(=S)NN=Cc1ccc(F)cc1,Leishmania tropica,parasite growth,J774.A1,"72 h, intracellular, amastigote",IC50,186 µM
COc1cnc(OC)n2nc(NS(=O)(=O)c3c(OCC(F)F)cccc3C(F)(F)F)nc12,L02,"cell growth or viability, CCK-8",,"100 µM, 72 h",inhibition,1.54%
